Measured values as given in ChEMBL document CHEMBL4706742, “Induction of Apoptosis in Cancer Cells by Glutathione Transferase Inhibitor Mediated Hydrophobic Tagging Molecules” (2021).
Active and inactive are the calls of the source. The calls are words filed in the database; no cut-off is given here.

Key:
[1] = target: Glutathione S-transferase P (Homo sapiens) (UniProt P09211); experiment: Inhibition of recombinant human N-terminal His-tagged GSTP1 (1 to 210 residues) expressed in Escherichia coli at 100 uM using reduced GSH as substrate measured after 0.5 hrs by CDNB assay
Glutathione S-transferase P (Homo sapiens), sequence (P09211 2-210 limits assumed): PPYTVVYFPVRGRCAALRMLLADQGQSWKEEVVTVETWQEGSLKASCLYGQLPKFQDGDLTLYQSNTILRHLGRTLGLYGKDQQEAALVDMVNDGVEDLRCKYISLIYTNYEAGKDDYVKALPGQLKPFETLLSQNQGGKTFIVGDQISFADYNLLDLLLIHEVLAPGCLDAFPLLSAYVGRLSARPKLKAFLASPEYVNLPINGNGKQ
Method in brief: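 GSTP catalytic activity followed via GSH–CDNB conjugation, read as absorbance at 340 nm specific to the conjugate. Compounds tested up to 100 μM.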

[2] = target: Glutathione S-transferase P (Homo sapiens) (UniProt P09211); experiment: Induction of GSTP1 degradation in human HeLa cells at 40 to 80 uM measured after 3 hrs by Western blot analysis; assay type: cell-based; settings: dose 40-80 µM
Method in brief: (§1)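 GSTP protein in whole-cell lysates, detected by Western blot with specific antibodies after 3 h compound exposure. HeLa (high GSTP expression) treated at 40 or 80 μM or over a dose range; A549 and HT1080 cells (high or medium GSTP) also tested. Blots representative of three independent experiments.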

[3] = target: Glutathione S-transferase P (Homo sapiens) (UniProt P09211); experiment: Induction of GSTP1 degradation in human HeLa cells at 5 to 80 uM measured after 3 hrs by Western blot analysis; assay type: cell-based; settings: dose 5-80 µM; method in brief: as §1
[4] = target: Glutathione S-transferase P (Homo sapiens) (UniProt P09211); experiment: Induction of GSTP1 degradation in human A549 cells at 40 to 80 uM measured after 3 hrs by Western blot analysis; assay type: cell-based; settings: dose 40-80 µM; method in brief: as §1
[5] = target: Glutathione S-transferase P (Homo sapiens) (UniProt P09211); experiment: Induction of GSTP1 degradation in human HT-1080 cells at 40 to 80 uM measured after 3 hrs by Western blot analysis; assay type: cell-based; settings: dose 40-80 µM; method in brief: as §1

SMILES | inhibition [1] | Activity [2] | Activity [3] | Activity [4] | Activity [5]
C=C(CC)C(=O)c1ccc(OCC(=O)OCCOC23CC4CC(CC(C4)C2)C3)c(Cl)c1Cl | Active | inactive | – | – | –
C=C(CC)C(=O)c1ccc(OCC(=O)OCCOCCOCCOCCOC23CC4CC(CC(C4)C2)C3)c(Cl)c1Cl | Active | inactive | – | – | –
C=C(CC)C(=O)c1ccc(OCC(=O)NCCCCCCNC(=O)CC23CC4CC(CC(C4)C2)C3)c(Cl)c1Cl | Active | Active | – | – | –
C=C(CC)C(=O)c1ccc(OCC(=O)NCCNC(=O)OC(C)(C)C)c(Cl)c1Cl | – | – | inactive | inactive | inactive
C=C(CC)C(=O)c1ccc(OCC(=O)OCCOCCOCCOC23CC4CC(CC(C4)C2)C3)c(Cl)c1Cl | Active | inactive | – | – | –
C=C(CC)C(=O)c1ccc(OCC(=O)OCCOCCOC23CC4CC(CC(C4)C2)C3)c(Cl)c1Cl | Active | inactive | – | – | –
